Assays:
[1] = Mean (%CV) PK parameters for CL(mL/min/kg).; type: ADME, organism-based; details: rat, in vivo
In short: (§1)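 Single-compound study in male Sprague-Dawley rats, dosed intravenously and orally in a parallel-group design. Parameters were derived from mean plasma concentration-time profiles.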

[2] = target: T1, Interstitial collagenase (Homo sapiens, UniProt P03956); test: In vitro inhibitory activity against matrix metalloprotease -1 (collagenase-1)
T1 sequence (P03956 whole entry): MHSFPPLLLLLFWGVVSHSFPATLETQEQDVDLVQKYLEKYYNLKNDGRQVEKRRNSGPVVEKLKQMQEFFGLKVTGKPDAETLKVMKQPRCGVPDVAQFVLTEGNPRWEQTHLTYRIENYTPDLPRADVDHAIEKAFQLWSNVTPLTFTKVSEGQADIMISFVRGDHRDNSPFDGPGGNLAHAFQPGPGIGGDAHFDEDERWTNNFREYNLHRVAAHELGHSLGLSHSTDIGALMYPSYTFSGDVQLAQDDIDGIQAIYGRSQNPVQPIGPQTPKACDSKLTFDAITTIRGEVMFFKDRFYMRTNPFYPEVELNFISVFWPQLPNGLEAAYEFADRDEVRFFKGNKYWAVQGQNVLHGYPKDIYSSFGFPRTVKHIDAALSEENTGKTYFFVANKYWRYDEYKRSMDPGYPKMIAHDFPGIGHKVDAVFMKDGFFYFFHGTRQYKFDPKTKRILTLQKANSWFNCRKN

[3] = Mean (%CV) PK parameters for Vdss(mL/kg).; type: ADME, organism-based; details: rat, in vivo; read-out: Vdss; in short: as §1
[4] = target: T2, Stromelysin-1 (Homo sapiens, UniProt P08254); test: In vitro inhibitory activity against matrix metalloprotease -3 (stromelysin)
[5] = Pharmacokinetic half time was determined intravenously in rats.; type: ADME, organism-based; details: rat, in vivo, iv; in short: as §1
[6] = target: T3, Matrilysin (Homo sapiens, UniProt P09237); test: In vitro inhibitory activity against matrix metalloprotease-7 (matrilysin, MMP-7)
T3 sequence (P09237 whole entry): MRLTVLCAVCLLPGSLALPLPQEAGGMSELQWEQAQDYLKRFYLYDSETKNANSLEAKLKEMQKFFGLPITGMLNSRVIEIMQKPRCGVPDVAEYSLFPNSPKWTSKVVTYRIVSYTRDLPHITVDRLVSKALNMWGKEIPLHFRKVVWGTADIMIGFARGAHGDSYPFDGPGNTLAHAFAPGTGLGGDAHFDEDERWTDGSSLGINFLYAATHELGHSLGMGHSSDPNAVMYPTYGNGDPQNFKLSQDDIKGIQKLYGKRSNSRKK
In short: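 Human recombinant truncated enzymes, final MMP-1 8 nM, MMP-3 16 nM, MMP-7 2 nM. Quenched-fluorescence assay with Mca-Pro-Leu-Gly-Leu-Dpa-Ala-Arg-NH₂ (4 µM) in 50 mM Tris pH 7.5, 0.2 M NaCl, 5 mM CaCl₂, 0.02% Brij-35 at 25 °C. Fluorescence (ex 328/em 393 nm) read kinetically for 30 min.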

[7] = Compound demonstarted an oral bioavailability of […]% with the half-life time as given in rats.; type: ADME, organism-based; details: rat, in vivo
[8] = organism: Rattus norvegicus; test: Time over 100 ng/ml in fasted rats; details: in vivo
[9] = Oral bioavailability measured by the ratio of […] area under concentration.; type: ADME, organism-based; details: rat, in vivo; in short: as §1
[10] = target: 72 kDa type IV collagenase (Homo sapiens, UniProt P08253); test: In vitro inhibitory activity against matrix metalloprotease -2 (gelatinase-A)
[11] = target: T4, Collagenase 3 (Homo sapiens, UniProt P45452)
[12] = target: T4, Collagenase 3; test: In vitro inhibitory activity against human recombinant matrix metalloprotease-13 (collagenase-3)
[13] = target: T4, Collagenase 3; remark: listed apart in the source
[14] = target: T2, Stromelysin-1; test: Inhibition of matrix metalloprotease-3 (stromelysin)
In short: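 Human recombinant truncated MMP-3 (E. coli-expressed), 16 nM final, with fluorogenic substrate Mca-Pro-Leu-Gly-Leu-Dpa-Ala-Arg-NH₂ at 4 µM, 25 °C, in 50 mM Tris pH 7.5, 0.2 M NaCl, 5 mM CaCl₂, 0.02% Brij-35.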

Sequence of 72 kDa type IV collagenase (P08253 whole entry): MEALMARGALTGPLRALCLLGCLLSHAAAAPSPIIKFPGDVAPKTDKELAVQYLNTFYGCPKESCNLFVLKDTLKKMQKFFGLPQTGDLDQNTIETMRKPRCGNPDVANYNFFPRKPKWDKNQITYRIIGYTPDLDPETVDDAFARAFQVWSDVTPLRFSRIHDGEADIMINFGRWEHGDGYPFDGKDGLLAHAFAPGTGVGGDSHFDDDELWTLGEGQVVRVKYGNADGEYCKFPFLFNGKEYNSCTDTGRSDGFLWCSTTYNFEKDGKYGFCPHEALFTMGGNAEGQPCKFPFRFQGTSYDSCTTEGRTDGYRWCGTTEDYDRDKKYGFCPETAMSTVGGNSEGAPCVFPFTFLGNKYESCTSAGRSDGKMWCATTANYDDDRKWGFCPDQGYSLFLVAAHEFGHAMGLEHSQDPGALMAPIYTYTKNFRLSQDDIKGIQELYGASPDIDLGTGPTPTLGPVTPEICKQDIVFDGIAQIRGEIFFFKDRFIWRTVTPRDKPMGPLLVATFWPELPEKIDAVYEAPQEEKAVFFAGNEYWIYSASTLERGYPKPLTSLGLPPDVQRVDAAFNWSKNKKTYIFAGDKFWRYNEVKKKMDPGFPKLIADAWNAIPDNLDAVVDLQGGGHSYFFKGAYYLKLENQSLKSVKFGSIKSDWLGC
T2 sequence (P08254 whole entry): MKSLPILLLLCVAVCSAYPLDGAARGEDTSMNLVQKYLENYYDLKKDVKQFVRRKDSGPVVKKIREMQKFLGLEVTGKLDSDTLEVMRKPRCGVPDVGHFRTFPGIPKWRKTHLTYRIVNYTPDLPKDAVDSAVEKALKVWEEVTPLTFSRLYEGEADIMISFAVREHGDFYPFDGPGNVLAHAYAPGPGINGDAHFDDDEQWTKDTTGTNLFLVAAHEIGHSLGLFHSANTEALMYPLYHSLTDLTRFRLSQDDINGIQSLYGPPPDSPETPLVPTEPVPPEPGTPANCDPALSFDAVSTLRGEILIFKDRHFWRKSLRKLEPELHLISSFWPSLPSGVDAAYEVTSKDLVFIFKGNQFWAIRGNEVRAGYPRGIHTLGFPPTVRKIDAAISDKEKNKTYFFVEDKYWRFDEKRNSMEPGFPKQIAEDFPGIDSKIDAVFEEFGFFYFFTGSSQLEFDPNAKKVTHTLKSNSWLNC

| SMILES | clearance [1] [L/h/kg] | IC50 [2] [µM] | Vd [3] [L/kg] | IC50 [4] [µM] | half-life [5] [h] | IC50 [6] [µM] | half-life [7] [h] | Time over 100ng/ml [8] [h] | bioavailability [9] [%] | IC50 [10] [µM] | IC50 [11] [µM] | IC50 [12] [µM] | IC50 [13] [µM] | IC50 [14] [µM] |
| --- | --- | --- | --- | --- | --- | --- | --- | --- | --- | --- | --- | --- | --- | --- |
| CCCCOc1ccc(S(=O)(=O)N2C[C@@H](N3CCOCC3)C[C@@H]2C(=O)NO)cc1 | 1.8 | 0.92 | 0.408 | 0.005 | 0.4 | 5.4 | 1.7 | 3.5 | 6 | 0.004 | 0.0006 |  |  |  |
| C=CCN1CC(=O)N([C@H]2C[C@H](C(=O)NO)N(S(=O)(=O)c3ccc(OCCCC)cc3)C2)C1=O |  | 0.48 |  | 0.007 |  | 1 |  | 4 |  |  |  | 0.0004 |  |  |
| CCCN(C(=O)[C@@H](O)CCc1ccccc1)[C@H]1C[C@H](C(=O)NO)N(S(=O)(=O)c2ccc(OC)cc2)C1 |  | 0.26 |  | 0.012 |  |  |  |  |  | 0.0006 |  |  | 0.0005 |  |
| COCCOc1ccc(S(=O)(=O)N2C[C@@H](N3C(=O)CN(C)C3=O)C[C@@H]2C(=O)NO)cc1 |  | 1.8 |  | 0.026 |  | 9.1 |  | 0 |  | 0.001 | 0.0044 |  |  |  |
| COc1ccc(S(=O)(=O)N2C[C@@H](N(Cc3cccnc3)S(C)(=O)=O)C[C@@H]2C(=O)NO)cc1 |  | 0.074 |  | 0.006 |  | 2.7 |  | 0 |  | 0.002 |  | 0.001 |  |  |
| CCCCOc1ccc(S(=O)(=O)N2C[C@@H](N3C(=O)CN(C)C3=O)C[C@@H]2C(=O)NO)cc1 |  |  |  |  |  | 1.6 |  | 0 |  |  |  |  |  | 0.002 |
| CCCOc1ccc(S(=O)(=O)N2C[C@@H](N3CCOCC3)C[C@@H]2C(=O)NO)cc1 |  | 0.49 |  | 0.007 |  | 16.5 |  | 4.5 |  |  |  | 0.001 |  |  |
| CCCCOc1ccc(S(=O)(=O)N2C[C@@H](N3CCS(=O)(=O)CC3)C[C@@H]2C(=O)NO)cc1 |  | > 1 |  | 0.012 |  | 3.4 |  |  |  | 0.007 | 0.0009 |  |  |  |
| CCCOc1ccc(S(=O)(=O)N2C[C@@H](N3CCCC3)C[C@@H]2C(=O)NO)cc1 |  | 0.31 |  | 0.008 |  | 8.7 |  |  |  | < 0.001 |  | 0.001 |  |  |
| CCCCOc1ccc(S(=O)(=O)N2C[C@@H](N3C(=O)NC(C)(C)C3=O)C[C@@H]2C(=O)NO)cc1 |  | 0.78 |  | 0.003 |  | 0.45 |  |  |  | 0.002 | < 0.0005 |  |  |  |
| COc1ccc(S(=O)(=O)N2C[C@@H](N)C[C@@H]2C(=O)NO)cc1 |  | 0.25 |  | 0.023 |  | 4.3 |  |  |  | 0.006 |  | 0.005 |  |  |
| CCCN1CC(=O)N([C@H]2C[C@H](C(=O)NO)N(S(=O)(=O)c3ccc(OCCOC)cc3)C2)C1=O |  | 2.5 |  | 0.03 |  | 11 |  |  |  | 0.002 |  | 0.002 |  |  |
| CCCCOc1ccc(S(=O)(=O)N2C[C@@H](N3C(=O)NC(SC)C3=O)C[C@@H]2C(=O)NO)cc1 (stereo not given in full) |  | 0.75 |  | 0.042 |  | 0.85 |  |  |  | 0.049 |  | < 0.0005 |  |  |

Reference: ChEMBL document CHEMBL1133563, “Development of new hydroxamate matrix metalloproteinase inhibitors derived from functionalized 4-aminoprolines” (J Med Chem, 2000)
